Published values gathered from unrelated publications.
JAK3: Tyrosine-protein kinase JAK3 (JAK3, Homo sapiens, UniProt P52333)
JAK3 JH1: Tyrosine-protein kinase JAK3, JH1 (JAK3, Homo sapiens, UniProt P52333)

SMILES	target	test	setting	endpoint	value
CCCS(=O)(=O)Nc1ccc(F)c(C(=O)c2c[nH]c3ncc(-c4ccc(Cl)cc4)cc23)c1F	JAK3	enzyme activity, inhibitor	1 µM	inhibition	< 10%
COc1cc(/C=C/C(=O)CC(=O)/C=C/c2ccc(O)c(OC)c2)ccc1O	JAK3	enzyme activity, inhibitor	1 µM	activity vs control	104%
CC/C(=N\NC(=O)NCc1cccc(O)c1)c1ccc(O)c(C)c1O	JAK3	enzyme activity, inhibitor	0.1 µM	inhibition	3%
Cc1ccc(C(=O)Nc2ccc(CN3CCN(C)CC3)c(C(F)(F)F)c2)cc1C#Cc1cnc2cccnn12	JAK3	enzyme activity, inhibitor	23.5 nM	remaining activity	14%
O=C1NC(=O)c2cc(Nc3ccc(F)cc3)c(Nc3ccc(F)cc3)cc21	JAK3	cell-free assay	0.5 µM	remaining signal	93.9%
c1cnn2ncc(-c3ccnc(N4CCC45COC5)n3)c2c1	JAK3 JH1	cell-free assay	1 µM	remaining signal	68%
CCS(=O)(=O)c1cc2cc(C[C@](O)(CC(C)(C)c3ccc(F)cc3C(N)=O)C(F)(F)F)[nH]c2cn1	JAK3 JH1	cell-free assay, competition with immobilised ligand	1 µM	remaining binding	72%
CCCOc1ccc(OC)c(F)c1C(=O)c1ccc(C(=O)N[C@@H]2CNC[C@H]2NC(=O)c2ccc3[nH]ncc3c2)cc1	JAK3	enzyme activity, inhibitor	10 µM	remaining activity	19%
Cc1ccc(C(=O)NCc2ccsc2)cc1C#Cc1cn(C(C)C)c2ncnc(N)c12	JAK3	enzyme activity, inhibitor	1 µM	activity vs control	74%
O=C(CSc1nc2nccnc2c(=O)n1CCc1ccccc1)Nc1nccs1	JAK3	enzyme activity, inhibitor	10 µM	inhibition	-2%
COc1cccc(CNC(=O)c2nc3scc(COCc4ccc(C(=O)O)cc4)c3c(=O)[nH]2)c1	JAK3 JH1	cell-free assay, competition with immobilised ligand	1 µM	remaining binding	78.4%
Cc1ccc(Nc2nccc(N(C)c3ccc4c(C)n(C)nc4c3)n2)cc1S(N)(=O)=O	JAK3	enzyme activity, inhibitor	10 µM	inhibition	77%
CC1=C(C#N)[C@@H](c2ccc3[nH]nc(C)c3c2)C(C#N)=C(c2ccc(Cl)cc2)N1	JAK3 JH1	cell-free assay, competition with immobilised ligand	1 µM	remaining binding	100%
Cc1cc(NC(=O)c2cccc3cc(-c4cccc5[nH]nc(N)c45)ccc23)ccc1F	JAK3	enzyme activity, inhibitor	0.1 µM	activity vs control	94%
Nc1ncnc2occ(-c3ccc(NC(=O)Nc4cc(C(F)(F)F)ccc4F)cc3)c12	JAK3 JH1	cell-free assay, inhibitor	20 µM	remaining signal	4.3%
C[C@@H]1CCN(c2nccc(-c3cnn4ncccc34)n2)C1	JAK3 JH1	cell-free assay	1 µM	remaining signal	80%
Cn1nc(C(=O)NCc2ccc(C(=O)O)cc2)cc1-c1ccc2[nH]ccc2c1	JAK3 JH1	cell-free assay, competition with immobilised ligand	0.1 µM	remaining binding	65%
N#CCCc1ccc2c(c1)-c1[nH]c3ccc([N+](=O)[O-])cc3c1CC(=O)N2	JAK3	cell-free assay	0.5 µM	remaining signal	101%
O=C(Nc1cnn(-c2csc(C(=O)NC3COC3)c2)c1)Nc1ccccc1Cl	JAK3	enzyme activity, inhibitor	5 µM	remaining activity	102%
COc1ccc2c(c1)O[C@H](c1ccc(OC)c(OC)c1)C[C@@H]2NC(=O)C1(c2ccc3c(c2)OC(F)(F)O3)CC1	JAK3 JH1	cell-free assay, competition with immobilised ligand	1 µM	remaining binding	100%
CC(C)(C)c1nc(-c2cccc(NS(=O)(=O)c3c(F)cccc3F)c2F)c(-c2ccnc(N)n2)s1	JAK3	enzyme activity, inhibitor, radiometric	1 µM	remaining activity	115%
COc1cc2ncnc(Nc3ccc(Oc4ccccc4)c(C)c3C)c2cc1OC	JAK3	enzyme activity, inhibitor	1 µM	inhibition	5%
CSc1nc(C)c(-c2ccnc(Nc3ccc(N4CCOCC4)cc3)c2)[nH]1	JAK3	enzyme activity, inhibitor	10 µM	inhibition	65.5%
CCc1ccccc1C(=O)Nc1n[nH]c2c(C)c(F)c(C3C(C#N)=C(C)N(C)C(C)=C3C#N)cc12	JAK3 JH1	cell-free assay, competition with immobilised ligand	1 µM	remaining binding	79%
CNC(=O)c1cc(Oc2ccc(NC(=O)Nc3ccc(Cl)c(C(F)(F)F)c3)cc2)ccn1	JAK3	cell-free assay	0.5 µM	remaining signal	99.4%
O=C(NC[C@@H]1[C@H]2CN(C(=O)OCc3cc(C(F)(F)F)cc(C(F)(F)F)c3)C[C@@H]12)c1ccc2[nH]nnc2c1	JAK3 JH1	cell-free assay, competition with immobilised ligand	1 µM	remaining binding	69%
CCN(CC)CCNC(=O)c1c(C)[nH]c(/C=C2\C(=O)Nc3ccc(F)cc32)c1C	JAK3	enzyme activity, inhibitor	0.3 µM	inhibition	7%
CCOC(=O)c1cc2cc(-c3cc(C(=O)NCc4ccc(C(=O)O)cc4)nn3C)ccc2[nH]1	JAK3 JH1	cell-free assay, competition with immobilised ligand	0.1 µM	remaining binding	82%
C=CC(=O)Nc1cc(Nc2nccc(Nc3cc(Cl)c(F)cc3C(C)(C)O)n2)c(OC)cc1N1CC[C@@H](N(C)C)C1	JAK3	enzyme activity, inhibitor	1 µM	inhibition	24%
